Hits are enriched below; roughly 1.2% of the tested compounds scored in any of these assays.
HKDC1 inhibitor = HKDC1 (human) hexokinase inhibition; Q2TB90; recombinant HKDC1, G6PDH/diaphorase resazurin coupled fluorescence; inhibition, % at 20 µM; 0.16% of 340,000 active;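 active means inhibition above about 35% when tested at 20 µM, limit read from the data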;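 further: plate controls were DMSO wells with enzyme for no effect and DMSO wells lacking enzyme for full effect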
Target sequence (Q2TB90 whole entry, looked up): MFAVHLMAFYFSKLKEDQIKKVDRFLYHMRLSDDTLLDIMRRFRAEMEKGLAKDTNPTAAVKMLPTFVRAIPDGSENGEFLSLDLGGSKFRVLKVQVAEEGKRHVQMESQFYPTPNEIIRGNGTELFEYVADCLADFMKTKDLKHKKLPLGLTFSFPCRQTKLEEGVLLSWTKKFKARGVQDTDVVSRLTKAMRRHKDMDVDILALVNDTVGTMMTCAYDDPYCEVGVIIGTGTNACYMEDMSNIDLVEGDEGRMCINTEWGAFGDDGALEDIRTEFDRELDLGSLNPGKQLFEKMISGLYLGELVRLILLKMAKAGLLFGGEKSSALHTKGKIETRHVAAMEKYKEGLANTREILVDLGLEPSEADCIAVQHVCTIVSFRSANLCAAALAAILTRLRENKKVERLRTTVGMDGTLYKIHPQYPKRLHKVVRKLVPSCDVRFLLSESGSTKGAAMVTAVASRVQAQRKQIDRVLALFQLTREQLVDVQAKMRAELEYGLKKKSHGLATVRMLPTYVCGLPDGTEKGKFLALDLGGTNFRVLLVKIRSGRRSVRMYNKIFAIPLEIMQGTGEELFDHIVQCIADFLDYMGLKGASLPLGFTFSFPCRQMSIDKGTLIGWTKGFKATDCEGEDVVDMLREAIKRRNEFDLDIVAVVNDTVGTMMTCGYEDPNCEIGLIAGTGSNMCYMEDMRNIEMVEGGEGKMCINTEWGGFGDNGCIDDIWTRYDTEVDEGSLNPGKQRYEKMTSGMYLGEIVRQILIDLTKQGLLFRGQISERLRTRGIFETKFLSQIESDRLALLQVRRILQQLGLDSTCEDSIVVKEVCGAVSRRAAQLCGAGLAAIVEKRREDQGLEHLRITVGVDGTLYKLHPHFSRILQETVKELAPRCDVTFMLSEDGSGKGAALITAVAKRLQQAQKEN
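test system = in-house recombinant HK5 (HKDC1) enzyme | amount = HKDC1 at 5 µg/mL | control set = DMSO-enzyme wells negative, buffer-substituted wells positive | compound = one dose of 20 µM, 1% DMSO | schedule = reaction time 90 min, room temperature, protected from light | technique = resorufin fluorescence at 613 nm | reagent = glucose with 1 mM ATP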
Diaph act CS = diaphorase activation or chemical reduction counter-screen. 0.005% of 190,000 active. activation factor at 20 µM. Diaphorase/resazurin coupled assay, resorufin fluorescence, 16 min; active compounds read high; 1 = vehicle wells, 0 = NADH-free wells. AID 1229;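 active means diaphorase activity raised at least twofold by the compound at 20 µM; inactive means activation factor below 2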
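Material: bacterial diaphorase enzyme (C. kluyveri); amount: enzyme 0.07 U/mL final; reagent: NADH substrate 0.114 mM plus resazurin dye 0.1 mM, final; doses: single compound dose of 20 µM, 1% DMSO final; timing: 16 min enzyme reaction, ambient temperature; measured by: fluorescence of resorufin, 544 nm excitation, 590 nm emission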
Diaph inh CS = inhibits diaphorase or chemically oxidizes, flagging diaphorase assay artifacts; diaphorase resazurin-to-resorufin fluorescence, NADH, 16 min; bacterial (C. kluyveri) enzyme, not human; inhibition, % at 20 µM; 0.69% of 190,000 active; AID 1217;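 active means primary screen inhibition at 20 µM above a set limit, cut at about 50% in these data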;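 further: plate controls were DMSO with full reaction for no effect and wells lacking NADH for full effect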
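System: Bacterial diaphorase enzyme (C. kluyveri) | Incubation: 16-min room-temperature incubation before reading | Benchmarks: No-NADH positive control and DMSO neutral control | Measured by: Resorufin fluorescence 544/590 nm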
PfGluPho inh = PfG6PD (Plasmodium falciparum) enzyme inhibition; PfGluPho enzyme, NADPH resazurin-diaphorase fluorescence; inhibition, % at 20 µM; 0.78% of 350,000 active;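 active means inhibition reaching at least a set limit at 20 µM in the primary screen, cut at about 59% in these data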;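 further: 0% = DMSO wells with substrate and 100% = DMSO wells lacking glucose-6-phosphate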
G6PDH CS = inhibits Leuconostoc G6PDH, flagging false hits in G6PDH-based assays. Purified L. mesenteroides G6PDH, diaphorase/resazurin coupled fluorescence, 45 min. inhibition, % at 5 µM. 0.12% of 200,000 active. AID 1020; in the data active means inhibition above about 50%
The depositor's hits bear a star; / = not tested or not shown.

SMILES	HKDC1 inhibitor	Diaph act CS	Diaph inh CS	PfGluPho inh	G6PDH CS
Nc1c(C(=O)NCc2ccco2)sc2nc3c(cc12)C(=O)CCC3	15	0.5	53*	19	-41
CC(C)(C)NS(=O)(=O)c1ccc(NC(=O)C2CCCCC2)cc1	-6	1	2	-12	6
CC(Oc1ccc(Br)cc1)c1nc2c3ccccc3nc(=S)n2[nH]1 (stereo unspecified)	-24	0.1	85*	-6	4
CCCC1=NN2C(=N)/C(=C\c3ccc(SCc4ccco4)o3)C(=O)N=C2S1	28	0.5	51*	26	-2
CSc1cc(-c2ccc(Cl)cc2)[nH]c(=O)c1C#N	8	0.9	7	-9	-2
CCS(=O)(=O)c1ccc(O)c(NC(=O)c2cc(-c3ccccn3)nc3ccccc23)c1	3	/	/	-1	/
CN1C=CC=C/C1=C1\SC(=S)N(N)C1=O	-6	0.9	13	3	-2
O=S(=O)(/C=C/c1ccccc1)N1CCN(c2nc(-c3ccccc3)nc3ccccc23)CC1	2	0.9	8	6	-2
S=C(Nc1ccc2nsnc2c1)N1CCCCCC1	5	/	/	4	60*
COc1ccc(CNC(=O)CCC(=O)Nc2nnc(C(F)(F)F)s2)cc1	3	/	/	-32	/
C[C@@]12C(=O)N(c3ccc(Cl)cc3)C(=O)N1[C@@H]1c3ccccc3OC[C@@H]1[C@H]2c1ccccc1	3	/	/	6	/
CCOC(=O)c1c(-c2cc(OC)c(OC)c(OC)c2)csc1NC(=O)c1ccccc1	/	/	/	22	/
C=CCc1cccc2cc(C(=O)Nc3ccccc3C(=O)O)c(=O)oc12	11	0.1	93*	14	4
CC(=O)NC(c1ccco1)c1ccc2cccnc2c1O (stereo unspecified)	-13	0.5	53*	-22	42
O=C(O)c1cc(S(=O)(=O)NC(CO)C(O)c2ccc([N+](=O)[O-])cc2)ccc1Br (stereo unspecified)	-2	/	/	13	/
CC(=O)OCCNc1cc(Sc2nc3ccccc3[nH]2)c2nonc2c1[N+](=O)[O-]	11	0.6	37	65*	-10
Cc1sc2ncnc(SCC(=O)Nc3nc(-c4ccc(F)c(F)c4)cs3)c2c1C	11	1.2	-20	-8	-5
CC1CCC(NC(=O)COC(=O)c2n[nH]c(=O)c3ccccc23)CC1 (stereo unspecified)	-3	/	/	-19	/
O=C(N/N=C/c1ccc(O)c(O)c1O)/C(=C/c1ccc([N+](=O)[O-])cc1)NC(=O)c1ccccc1	25	0.3	74*	84*	2
O=C(CSc1n[nH]c(-c2ccccc2)n1)Nc1ncc(Br)cc1Br	48*	0.4	59*	19	1
S=c1[nH]nc(-c2ccco2)n1/N=C/C=C/c1ccccc1	2	0.4	57*	21	1
Cc1ccc(Nc2nnns2)cc1	-8	0.9	5	60*	10
COc1ccc(NC(=O)CN(c2ccccc2)S(=O)(=O)N(C)C)cc1Cl	-4	0.3	68*	9	-4
Cc1ccc(C)c2[nH]c(=O)c(C(c3nnnn3CCc3ccccc3)N3CCOCC3)cc12 (stereo unspecified)	-3	0.8	15	1	7
CSc1nc2c(c(=O)[nH]c(=O)n2C)n1Cc1ccc(Cl)cc1	-2	/	/	65*	/
SMILES	HKDC1 inhibitor	Diaph act CS	Diaph inh CS	PfGluPho inh	G6PDH CS
O=C1/C(=C\c2ccccc2)CN(C(=O)CCN2CCCCC2)C/C1=C/c1ccccc1	13	/	/	44	/
COc1ccccc1NC(=O)C1CCCN(S(=O)(=O)c2ccc3c(c2)CC(C)N3C(C)=O)C1 (stereo unspecified)	-6	/	/	-6	/
NS(=O)(=O)c1cccnc1Nc1ccc(Cl)c(Cl)c1	1	0.8	15	9	4
CC(NCc1ccc(F)cc1)C(=O)Nc1cc(S(=O)(=O)N2CCCCC2)ccc1Cl (stereo unspecified)	0	0.8	15	5	5
Cc1ccc(-c2[nH]c(=S)[nH]c(=O)c2C#N)cc1	-6	0.2	78*	-27	10
O=C(O)c1cccc(Nc2ncnc3c2cnn3-c2ccccc2)c1	1	0.9	9	-13	2
COc1cccc(C2CC(=O)N3CN(c4ccccc4F)CSC3=C2C#N)c1 (stereo unspecified)	7	0.6	41	83*	13
O=C1CCC(C(=O)Nc2cccc(S(=O)(=O)Nc3ccccc3F)c2)=NN1	-37	/	/	92*	/
C#CCOCCOCCOCCNc1nc(N2CCN(C(=O)CCCCCCCCCCNC(=O)[C@H](CCCCN)n3cc(C[C@@H](C)CC)nn3)CC2)nc(N2CCN(C(=O)CCCCCCCCCCNC(=O)[C@H](CCCN=C(N)N)n3cc(C[C@@H](C)CC)nn3)CC2)n1	16	/	/	52	/
Cc1ccc(S(=O)(=O)NNc2c3ccccc3nc3ccc(Cl)cc23)cc1	/	/	/	31	/
COc1cc(OC)cc(C(=O)N2CC(=O)Nc3ccccc32)c1	6	/	/	-16	/
CCCc1cc(=O)oc2cc(OCC(=O)NCCc3ccc(S(N)(=O)=O)cc3)ccc12	2	/	/	17	/
Cn1c2ccccc2c(=O)n2c(=O)c3ccccc3cc12	/	0.8	16	/	51*
CCOc1ccc(C(C(=O)NC2CCCCC2)N(CCOC)C(=O)c2snc(C(N)=O)c2N)cc1 (stereo unspecified)	-3	/	/	3	/
COC(=O)c1c(-c2ccc(C)cc2)csc1NC(=O)c1c(-c2ccccc2)noc1C	/	0.9	9	/	3
COCCNC(=S)Nc1ccc(Cl)c(Cl)c1	6	0.9	6	10	6
CCOc1ccc(C=Nc2cccc3ncccc23)cc1	12	0.5	51*	12	12
Cc1occc1-c1nnc(SCC(=O)Nc2ccccc2)n1C	1	0.2	78*	-10	6
O=S(=O)(c1ccc2nc(-c3ccco3)c(-c3ccco3)nc2c1)N1CCOCC1	20	0.3	67*	54	38
S=C(Nc1ccc2nc(-c3ccccn3)c(-c3ccccn3)nc2c1)N1CCOCC1	10	0.5	51*	26	53*
COc1ccccc1-c1nnc2n1N=C(c1ccc(O)c(O)c1)CS2	-1	0.5	51*	-38	32
CS(=O)(=O)C1=NSC2=NC(=O)/C(=C\c3cccn3-c3ccc(Cl)cc3)C(=N)N21	23	0.5	51*	-23	-1
Brc1cc(Cc2nnc(-c3ccccc3)o2)c(Br)s1	-1	/	/	23	/
O=C(CSc1n[nH]c(-c2cccnc2)n1)Nc1ccccc1	-5	0.9	7	12	2
O=C(c1ccccc1)N1N=C(C(F)(F)F)CC1(O)c1ccc(F)cc1 (stereo unspecified)	-5	/	/	15	/
O=C(NCC1CCCO1)c1cn(-c2ccccc2)nc1-c1ccccc1 (stereo unspecified)	-3	0.4	58*	-14	7
O=C(c1ccc(S(=O)(=O)c2ccccc2)cc1)N1CCc2ccccc2C1	-11	0.5	51*	-3	6
